In ChEMBL document CHEMBL2203193, “Synthesis of novel mono and bis-indole conduritol derivatives and their α/β-glycosidase inhibitory effects” (Bioorg Med Chem Lett, 2012):
pIC50: −log10 of the molar value.

Assays:
[1] = Inhibition of almond beta-glucosidase using 4-nitrophenyl beta-D-glucopyranoside as substrate after 30 mins by spectrophotometric analysis; design: species or system Prunus dulcis
Method in brief: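 Reaction held 1 mM 4-nitrophenyl β-D-glucopyranoside in phosphate buffer pH 6.8 with inhibitor, preincubated at 37 °C for 5 min. Enzyme (EC 3.2.1.21, 0.075 unit) was then added, followed by 30 min at 37 °C. Na₂CO₃ (100 mM) stop, then absorbance at 400 nm. Inhibitor at 10, 20, 30, 50, 70, 80, 90 and 100, triplicates. Control without inhibitor set to 100%; IC50 from activity% vs log[inhibitor].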

[2] = Inhibition of Bacillus stearothermophilus alpha-glucosidase using 4-nitrophenyl alpha-D-glucopyranoside as substrate after 30 mins by spectrophotometric analysis; design: species or system Geobacillus stearothermophilus
Method in brief: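 Inhibitor in phosphate buffer pH 6.8 with 1 mM 4-nitrophenyl α-D-glucopyranoside was preincubated 5 min at 37 °C. Then 0.075 unit enzyme was added and the mix held 30 min at 37 °C. Stopped with 100 mM Na₂CO₃; liberated p-nitrophenol read at 400 nm. Inhibitor levels were 1, 3, 10, 15 and 25, each in triplicate. IC50 came from an activity% vs log[inhibitor] plot, with no-inhibitor control taken as 100%.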

| pIC50 [1] | pIC50 [2] | Compound |
| --- | --- | --- |
| 4.17 | 4.74 | O[C@H]1[C@H](O)[C@@H](N2CCc3ccccc32)C=C[C@@H]1N1CCc2ccccc21 |
| 4.28 | 4.71 | CC(=O)O[C@H]1[C@H](OC(C)=O)[C@@H](n2ccc3ccccc32)C=C[C@@H]1n1ccc2ccccc21 |
| 4.61 | 4.91 | CC(=O)O[C@@H]1[C@@H](O)[C@H](OC(C)=O)C=C[C@H]1N1CCc2ccccc21 |

The remaining lines, values behind:

| Compound | pIC50 [1] | pIC50 [2] |
| --- | --- | --- |
| CC(=O)O[C@@H]1[C@@H](O)[C@H](OC(C)=O)C=C[C@H]1n1ccc2ccccc21 | 4.64 | 4.94 |
| C[C@H]1O[C@H](O[C@H]2[C@H](O)[C@@H](O)[C@@H](O[C@H]3[C@H](O)[C@@H](O)C(O)O[C@@H]3CO)O[C@@H]2CO)[C@H](O)[C@@H](O)[C@@H]1N[C@H]1C=C(CO)[C@@H](O)[C@H](O)[C@H]1O (stereo not given in full) [ACARBOSE] | 3.99 | 5.03 |
